From ChEMBL document CHEMBL3414431, “Synthesis, biological evaluation and molecular docking of some substituted pyrazolines and isoxazolines as potential antimicrobial agents” (2015)
Values after ≈ are worked out from the molar mass of the structure shown.

Tests used:
Staphylococcus aureus [1] = assay: Antimicrobial activity against Staphylococcus aureus ATCC 25923 assessed as diameter of zone of inhibition at 2 mg/ml after 24 hrs by agar well diffusion method; format: functional; details: ATCC 25923, 24 h, read-out: DIZ
How it was run: (§1)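 Agar well diffusion. Fungi were grown on Sabouraud dextrose agar and bacteria on nutrient agar (peptone, beef extract, NaCl, agar), with the inoculum spread over the medium. Wells were bored and filled with test drug at 2.0 mg/ml in DMSO. Plates sat 1 h at room temperature for diffusion, then 37 °C for 24 h. Inhibition zone diameter (mm, including well) is reported as mean ± SEM.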

Aspergillus fumigatus [2] = assay: Antimicrobial activity against Aspergillus fumigatus ATCC 1022 after 48 hrs by two-fold serial dilution method; format: functional; details: ATCC 1022, 48 h
How it was run: (§2)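 Two-fold serial broth dilution of compounds, 100 down to 3.125 (six levels). Each was inoculated with fungal suspension at 10^6 CFU/mL in suitable broth and incubated at 37 °C for 48 h. Growth was judged by turbidity to assign the minimum inhibitory concentration.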

Aspergillus flavus [3] = assay: Antimicrobial activity against Aspergillus flavus ATCC 9643 after 48 hrs by two-fold serial dilution method; format: functional; details: ATCC 9643, 48 h; how it was run: as §2
Aspergillus versicolor [4] = assay: Antimicrobial activity against Aspergillus versicolor ATCC 10072 after 48 hrs by two-fold serial dilution method; format: functional; details: ATCC 10072, 48 h; how it was run: as §2
Candida albicans [5] = assay: Antimicrobial activity against Candida albicans ATCC 12031 assessed as diameter of zone of inhibition at 2 mg/ml after 24 hrs by agar well diffusion method; format: functional; details: ATCC 12031, 24 h, read-out: DIZ; how it was run: as §1
Aspergillus versicolor [6] = assay: Antimicrobial activity against Aspergillus versicolor ATCC 10072 assessed as diameter of zone of inhibition at 2 mg/ml after 24 hrs by agar well diffusion method; format: functional; details: ATCC 10072, 24 h, read-out: DIZ; how it was run: as §1
Aspergillus flavus [7] = assay: Antimicrobial activity against Aspergillus flavus ATCC 9643 assessed as diameter of zone of inhibition at 2 mg/ml after 24 hrs by agar well diffusion method; format: functional; details: ATCC 9643, 24 h, read-out: DIZ; how it was run: as §1
Escherichia coli = assay: Antimicrobial activity against Escherichia coli ATCC 25922 assessed as diameter of zone of inhibition at 2 mg/ml after 24 hrs by agar well diffusion method; format: functional; details: ATCC 25922, 24 h, read-out: DIZ; how it was run: as §1
Aspergillus fumigatus [8] = assay: Antimicrobial activity against Aspergillus fumigatus ATCC 1022 assessed as diameter of zone of inhibition at 2 mg/ml after 24 hrs by agar well diffusion method; format: functional; details: ATCC 1022, 24 h, read-out: DIZ; how it was run: as §1
Candida albicans [9] = assay: Antimicrobial activity against Candida albicans ATCC 12031 after 48 hrs by two-fold serial dilution method; format: functional; details: ATCC 12031, 48 h; how it was run: as §2
Staphylococcus aureus [10] = assay: microbe, parasite or virus in culture; details: ATCC 25923, 24 h, read-out: DIZ
Aspergillus flavus [11] = assay: Antimicrobial activity against Aspergillus flavus ATCC 9643 assessed as diameter of zone of inhibition at 20 microg/disc after 24 hrs by agar well diffusion method; format: functional; details: ATCC 9643, 24 h, read-out: DIZ
How it was run: (§3)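 Fungal inoculum spread on Sabouraud dextrose agar. 6 mm wells bored and filled with test drug at 2.0 mg/ml in DMSO (stock-as-added). Plates held 1 h at room temperature for diffusion, then incubated at 37 °C for 24 h. Inhibition zone diameter measured in mm, including well diameter. Reported as mean ± SEM.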

Aspergillus fumigatus [12] = assay: Antimicrobial activity against Aspergillus fumigatus ATCC 1022 assessed as diameter of zone of inhibition at 20 microg/disc after 24 hrs by agar well diffusion method; format: functional; details: ATCC 1022, 24 h, read-out: DIZ; how it was run: as §3
Aspergillus versicolor [13] = assay: Antimicrobial activity against Aspergillus versicolor ATCC 10072 assessed as diameter of zone of inhibition at 20 microg/disc after 24 hrs by agar well diffusion method; format: functional; details: ATCC 10072, 24 h, read-out: DIZ; how it was run: as §3
Candida albicans [14] = assay: Antimicrobial activity against Candida albicans ATCC 12031 assessed as diameter of zone of inhibition at 20 microg/disc after 24 hrs by agar well diffusion method; format: functional; details: ATCC 12031, 24 h, read-out: DIZ; how it was run: as §3

| SMILES | zone of inhibition at 2000 µg/mL (Staphylococcus aureus [1]) [mm] | MIC (Aspergillus fumigatus [2]) [mg/L] | MIC (Aspergillus flavus [3]) [mg/L] | MIC (Aspergillus versicolor [4]) [mg/L] | zone of inhibition at 2000 µg/mL (Candida albicans [5]) [mm] | zone of inhibition at 2000 µg/mL (Aspergillus versicolor [6]) [mm] | zone of inhibition at 2000 µg/mL (Aspergillus flavus [7]) [mm] | zone of inhibition at 2000 µg/mL (Escherichia coli) [mm] | zone of inhibition at 2000 µg/mL (Aspergillus fumigatus [8]) [mm] | MIC (Candida albicans [9]) [mg/L] | zone of inhibition at 25 µg/disc (Staphylococcus aureus [10]) [mm] | zone of inhibition at 20 µg/disc (Aspergillus flavus [11]) [mm] | zone of inhibition at 20 µg/disc (Aspergillus fumigatus [12]) [mm] | zone of inhibition at 20 µg/disc (Aspergillus versicolor [13]) [mm] | zone of inhibition at 20 µg/disc (Candida albicans [14]) [mm] |
| --- | --- | --- | --- | --- | --- | --- | --- | --- | --- | --- | --- | --- | --- | --- | --- |
| COc1ccc(C2CC(c3c(O)cc(C)c(Cl)c3C)=NN2)cc1 (centres undefined) | 11 | 25 (≈ 75.6 µM) | 6.25 (≈ 18.9 µM) | 25 (≈ 75.6 µM) | 18 | 13 | 12 | 8 | 18 | 50 (≈ 151 µM) |  |  |  |  |  |
| Cc1cc(O)c(C2=NNC(c3cccc(O)c3)C2)c(C)c1Cl (centres undefined) | 11 | 12.5 (≈ 39.5 µM) | 3.12 (≈ 9.86 µM) | 6.25 (≈ 19.7 µM) | 23 | 21 | 21 | 9 | 20 | 12.5 (≈ 39.5 µM) |  |  |  |  |  |
| Cc1cc(O)c(C2=NNC(c3ccc(N(C)C)cc3)C2)c(C)c1Cl (centres undefined) | 12 | 12.5 (≈ 36.4 µM) | 6.25 (≈ 18.2 µM) | 12.5 (≈ 36.4 µM) | 18 | 13 | 13 | 8 | 18 | 12.5 (≈ 36.4 µM) |  |  |  |  |  |
| COc1ccc(C2CC(c3c(O)cc(C)c(Cl)c3C)=NN2)cc1OC (centres undefined) | 11 | 12.5 (≈ 34.6 µM) | 25 (≈ 69.3 µM) | 12.5 (≈ 34.6 µM) | 20 | 16 | 17 | 8 | 21 | 12.5 (≈ 34.6 µM) |  |  |  |  |  |
| COc1cc(C2CC(c3c(O)cc(C)c(Cl)c3C)=NN2)cc(OC)c1OC (centres undefined) | 10 | 12.5 (≈ 32 µM) | 12.5 (≈ 32 µM) | 12.5 (≈ 32 µM) | 20 | 16 | 15 | 9 | 21 | 12.5 (≈ 32 µM) |  |  |  |  |  |
| Cc1cc(O)c(C2=NOC(c3ccccc3)C2)c(C)c1Cl (centres undefined) | 11 | 12.5 (≈ 41.4 µM) | 6.25 (≈ 20.7 µM) | 25 (≈ 82.8 µM) | 22 | 17 | 15 | 8 | 21 | 25 (≈ 82.8 µM) |  |  |  |  |  |
| COc1ccc(C2CC(c3c(O)cc(C)c(Cl)c3C)=NO2)cc1 (centres undefined) | 11 | 25 (≈ 75.3 µM) | 6.25 (≈ 18.8 µM) | 25 (≈ 75.3 µM) | 22 | 15 | 16 | 8 | 16 | 12.5 (≈ 37.7 µM) |  |  |  |  |  |
| Cc1cc(O)c(C2=NOC(c3ccc(Cl)cc3)C2)c(C)c1Cl (centres undefined) | 12 | 6.25 (≈ 18.6 µM) | 12.5 (≈ 37.2 µM) | 12.5 (≈ 37.2 µM) | 22 | 21 | 20 | 7 | 20 | 12.5 (≈ 37.2 µM) |  |  |  |  |  |
| Cc1cc(O)c(C2=NOC(c3ccccc3Cl)C2)c(C)c1Cl (centres undefined) | 11 | 6.25 (≈ 18.6 µM) | 12.5 (≈ 37.2 µM) | 12.5 (≈ 37.2 µM) | 23 | 20 | 20 | 8 | 21 | 12.5 (≈ 37.2 µM) |  |  |  |  |  |
| COc1ccc(C2CC(c3c(O)cc(C)c(Cl)c3C)=NO2)cc1OC (centres undefined) | 10 | 6.25 (≈ 17.3 µM) | 12.5 (≈ 34.5 µM) | 12.5 (≈ 34.5 µM) | 21 | 14 | 15 | 9 | 15 | 12.5 (≈ 34.5 µM) |  |  |  |  |  |
| COc1cc(C)c(Cl)c(C)c1C(=O)C1=NNCC1c1ccccc1 (centres undefined) | 10 | 6.25 (≈ 18.2 µM) | 6.25 (≈ 18.2 µM) | 12.5 (≈ 36.5 µM) | 19 | 19 | 21 | 8 | 20 | 25 (≈ 72.9 µM) |  |  |  |  |  |
| COc1ccccc1C1CNN=C1C(=O)c1c(OC)cc(C)c(Cl)c1C (centres undefined) | 9 | 12.5 (≈ 33.5 µM) | 6.25 (≈ 16.8 µM) | 12.5 (≈ 33.5 µM) | 21 | 20 | 19 | 8 | 18 | 12.5 (≈ 33.5 µM) |  |  |  |  |  |
| COc1cc(C)c(Cl)c(C)c1C(=O)C1=NNCC1c1ccccc1[N+](=O)[O-] (centres undefined) | 10 | 12.5 (≈ 32.2 µM) | 12.5 (≈ 32.2 µM) | 12.5 (≈ 32.2 µM) | 20 | 19 | 19 | 9 | 20 | 25 (≈ 64.5 µM) |  |  |  |  |  |
| O=C(O)c1cn(C2CC2)c2cc(N3CCNCC3)c(F)cc2c1=O [CIPROFLOXACIN] |  |  |  |  |  |  |  |  |  |  | 24 |  |  |  |  |
| OC(Cn1cncn1)(Cn1cncn1)c1ccc(F)cc1F [FLUCONAZOLE] |  | 12.5 (≈ 40.8 µM) | 12.5 (≈ 40.8 µM) | 3.12 (≈ 10.2 µM) |  |  |  |  |  | 12.5 (≈ 40.8 µM) |  | 21 | 22 | 21 | 21 |
